ChEMBL document CHEMBL4359838, “Glucopyranosylidene-spiro-imidazolinones, a New Ring System: Synthesis and Evaluation as Glycogen Phosphorylase Inhibitors by Enzyme Kinetics and X-ray Crystallography” (J Med Chem, 2019)
pIC50, pKi: −log10 of the molar value. Activity calls are given as the source filed them. No cut-off for these calls is given here.

What was measured:
[1] = Inhibition of rabbit muscle Glycogen phosphorylase b using glucose-1-phosphate as substrate in presence of AMP; set-up: species or system Oryctolagus cuniculus
Outline: (§1)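 Rabbit muscle GPb (3 μg/mL) was assayed at 30 °C for glycogen synthesis in 30 mM imidazole/HCl pH 6.8 with 60 mM KCl, 0.6 mM EDTA, 0.6 mM DTT, 0.2% w/v glycogen and 1 mM AMP. Glc-1-P was varied (2, 3, 4, 6, 10 mM) at several inhibitor concentrations. Pi release gave initial rates; Ki came from Km(app) versus [inhibitor] by nonlinear regression.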

[2] = Inhibition of rabbit muscle Glycogen phosphorylase a using glucose-1-phosphate as substrate; set-up: species or system Oryctolagus cuniculus
Outline: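 Rabbit muscle GPa (3 μg/mL) was run at 30 °C in the glycogen-synthesis direction in 30 mM imidazole/HCl pH 6.8 containing 60 mM KCl, 0.6 mM EDTA, 0.6 mM DTT and 0.2% w/v glycogen, without AMP. Glc-1-P was 2, 3, 4, 6 and 10 mM with varied inhibitor. Inorganic phosphate release was measured; Ki came from the Km(app) versus [inhibitor] fit.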

Homo sapiens [3] = species on record: Homo sapiens; assay: Competitive inhibition of human liver Glycogen phosphorylase a up to 35 uM using glucose-1-phosphate as substrate by Lineweaver-Burk plot analysis
Outline: (§2)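 Human liver GPa (1 μg/mL) assayed at 30 °C toward glycogen synthesis in 30 mM imidazole/HCl pH 6.8 with 60 mM KCl, 0.6 mM EDTA, 0.6 mM DTT, 0.2% w/v glycogen and no AMP. Glc-1-P was varied at 1, 2, 3, 4 and 6 mM against several inhibitor levels. Released Pi was read; Ki came from Km(app) versus [inhibitor] by weighted nonlinear regression.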

[4] = Inhibition of human liver Glycogen phosphorylase a using glucose-1-phosphate as substrate; outline: as §2
Homo sapiens [5] = species on record: Homo sapiens; assay: Competitive inhibition of human liver Glycogen phosphorylase a up to 10 uM using glucose-1-phosphate as substrate by Lineweaver-Burk plot analysis; outline: as §2
Homo sapiens [6] = species on record: Homo sapiens; assay: Competitive inhibition of human liver Glycogen phosphorylase a up to 180 uM using glucose-1-phosphate as substrate by Lineweaver-Burk plot analysis; outline: as §2
Oryctolagus cuniculus = species on record: Oryctolagus cuniculus; assay: Inhibition of rabbit muscle Glycogen phosphorylase b at 625 uM using glucose-1-phosphate as substrate in presence of AMP relative to control
[7] = Inhibition of rabbit muscle Glycogen phosphorylase b using alpha-D-glucose-1-phosphate as substrate in presence of AMP by dixon plot analysis; set-up: species or system Oryctolagus cuniculus; outline: as §1
HepG2 = assay: Cytotoxicity against human HepG2 cells at 80 to 516 uM incubated for 2 hrs; type: cell-based; conditions: hepg2, 2 h
Homo sapiens [8] = species on record: Homo sapiens; assay: Competitive inhibition of human liver Glycogen phosphorylase a up to 3 uM using glucose-1-phosphate as substrate by Lineweaver-Burk plot analysis; outline: as §2
[9] = Inhibition of Glycogen phosphorylase in human HepG2 cells incubated for 2 hrs; type: cell-based
Outline: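 HepG2 cells were precultured in 25 mmol/L glucose with 10 nM insulin to load glycogen. They were then shifted to 5 mmol/L glucose with inhibitor at 80–516 μM for 2 h to drive glycogenolysis. GP activity was read spectrophotometrically in the whole homogenate, and IC50 was derived from the concentration series.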

Homo sapiens [10] = species on record: Homo sapiens; assay: Competitive inhibition of human liver Glycogen phosphorylase a up to 1000 uM using glucose-1-phosphate as substrate by Lineweaver-Burk plot analysis
Homo sapiens [11] = species on record: Homo sapiens; assay: Competitive inhibition of human liver Glycogen phosphorylase a up to 650 uM using glucose-1-phosphate as substrate by Lineweaver-Burk plot analysis; outline: as §2

| SMILES | pKi [1] | pKi [2] | pKi [4] | inhibition (Oryctolagus cuniculus) | also measured |
| --- | --- | --- | --- | --- | --- |
| O=C1NC(=O)[C@@]2(N1)O[C@H](CO)[C@@H](O)[C@H](O)[C@H]2O | 5.51 |  |  |  |  |
| O=C1N=C(c2cccc3ccccc23)N[C@@]12O[C@H](CO)[C@@H](O)[C@H](O)[C@H]2O | 4.89 | 5.18 | 4.65 |  | inhibition (Homo sapiens [3]): Active |
| O=C1N=C(c2ccccc2)N[C@@]12O[C@H](CO)[C@@H](O)[C@H](O)[C@H]2O | 5.05 | 5.35 | 5.08 |  | inhibition (Homo sapiens [5]): Active |
| O=C1N=C(c2ccccc2)N[C@]12O[C@H](CO)[C@@H](O)[C@H](O)[C@H]2O | 3.87 | 4.47 | 4.01 |  | inhibition (Homo sapiens [6]): Active |
| O=C1NC(=O)[C@]2(N1)O[C@H](CO)[C@@H](O)[C@H](O)[C@H]2O | 3.49 to 3.98 |  |  |  |  |
| O=C1N=C(c2ccc(C(F)(F)F)cc2)N[C@@]12O[C@H](CO)[C@@H](O)[C@H](O)[C@H]2O |  |  |  | inactive |  |
| O=C1N=C(c2ccc(C(F)(F)F)cc2)N[C@]12O[C@H](CO)[C@@H](O)[C@H](O)[C@H]2O |  |  |  | inactive |  |
| OC[C@H]1O[C@]2(ON=C(c3ccccc3)S2)[C@H](O)[C@@H](O)[C@@H]1O |  |  |  |  | pKi [7]: 4.59 |
| O=C1N=C(c2ccc3ccccc3c2)N[C@@]12O[C@H](CO)[C@@H](O)[C@H](O)[C@H]2O | 5.68 | 5.95 | 5.76 |  | Activity (HepG2): Non-Toxic; inhibition (Homo sapiens [8]): Active; pIC50 [9]: 3.75 |
| O=C1N=C(c2cccc3ccccc23)N[C@]12O[C@H](CO)[C@@H](O)[C@H](O)[C@H]2O |  | 3.19 | 2.93 | inactive | inhibition (Homo sapiens [10]): Active |
| O=C1N=C(c2ccc3ccccc3c2)N[C@]12O[C@H](CO)[C@@H](O)[C@H](O)[C@H]2O |  | 3.67 | 3.43 | 25% | inhibition (Homo sapiens [11]): Active |
| O=C1NC(=S)N[C@@]12O[C@H](CO)[C@@H](O)[C@H](O)[C@H]2O | 5.29 |  |  |  |  |
